# Laboratory results as given in ChEMBL document CHEMBL6114987, “Identification of the first-in-class dual inhibitor targeting BAG3 and HSP70 proteins to disrupt multiple chaperone pathways” (Eur J Med Chem, 2025).
# Active and inactive are the calls of the source. The rule behind the calls is not given here.
# Legend:
# [1] = molecular target: T1, BAG family molecular chaperone regulator 3 (Homo sapiens, UniProt O95817); experiment: Binding affinity to full length recombinant human BAG3 assessed as dissociation constant by SPR analysis
# T1 sequence (O95817 whole entry): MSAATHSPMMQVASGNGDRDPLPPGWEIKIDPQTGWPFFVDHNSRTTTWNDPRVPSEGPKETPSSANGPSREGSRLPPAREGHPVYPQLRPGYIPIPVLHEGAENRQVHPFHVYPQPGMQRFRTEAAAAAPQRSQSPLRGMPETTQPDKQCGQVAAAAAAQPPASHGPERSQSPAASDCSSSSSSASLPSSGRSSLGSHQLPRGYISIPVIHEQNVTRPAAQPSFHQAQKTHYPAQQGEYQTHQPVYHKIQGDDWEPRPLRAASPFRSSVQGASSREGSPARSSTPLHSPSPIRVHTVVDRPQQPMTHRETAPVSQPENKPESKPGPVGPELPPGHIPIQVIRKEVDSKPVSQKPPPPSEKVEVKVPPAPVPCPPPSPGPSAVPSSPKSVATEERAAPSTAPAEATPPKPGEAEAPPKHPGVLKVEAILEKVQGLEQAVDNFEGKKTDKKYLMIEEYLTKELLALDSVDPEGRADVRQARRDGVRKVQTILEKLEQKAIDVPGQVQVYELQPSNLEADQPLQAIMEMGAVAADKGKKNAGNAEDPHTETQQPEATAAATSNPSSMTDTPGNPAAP
# [2] = organism: Homo sapiens; experiment: (§1) Binding affinity to recombinant human HSP70 assessed as dissociation constant by SPR analysis
# Summary of the method: (§2)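 HSP70 amine-coupled on CM5 chip from 0.045 µg µl⁻¹ in 10 mM acetate pH 4.5, density 20 kRU, with unmodified reference surface. Compounds from 10 mM DMSO stocks diluted 1:20 in PBS-P (final 5.0 % DMSO), 10 concentrations by 1:2 dilution spanning 0–100 µM. Run at 25 °C, 20 µL/min, 90 s association, 400 s dissociation; KD reported ± SD.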
# [3] = tested on: A549; experiment: Cytotoxicity against human A549 cells assessed as cell viability incubated for 72 hrs by MTT assay; format: functional, cell-based; conditions: A549, 72 h
# [4] = tested on: HeLa; experiment: Cytotoxicity against human HeLa cells assessed as cell viability incubated for 72 hrs by MTT assay
# [5] = tested on: A-375; experiment: Cytotoxicity against human A-375 cells assessed as cell viability incubated for 72 hrs by MTT assay; format: functional, cell-based; conditions: A-375, 72 h
# [6] = tested on: HeLa; experiment: Cytotoxicity against human HeLa cells assessed as mortality rate at 10 to 50 uM incubated for 72 hrs by MTT assay relative to control; format: functional; conditions: dose 10-50 µM
# Summary of the method: (§3)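 MTT reduction assay. Cells grown in DMEM/high glucose with 10 % FBS, 2 mM glutamine and penicillin/streptomycin at 37 °C, 5 % CO2. HeLa seeded at 3.5×10^3 and HaCaT at 5.0×10^3 cells/well, in triplicate. After 24 h attachment, compounds added at 10 and 50 μM for 72 h. Controls: 0.1 % DMSO (negative) and 10 % DMSO (positive). MTT added for 3 h at 37 °C, formazan dissolved in DMF/SDS (pH 4.5), absorbance read at 570 nm. Three independent experiments.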
# [7] = tested on: HaCaT; experiment: Cytotoxicity against human HaCaT cells assessed as mortality rate at 50 uM incubated for 72 hrs by MTT assay relative to control; format: toxicity, cell-based; summary of the method: as §3
# [8] = tested on: HeLa; experiment: Induction of apoptosis in human HeLa cells assessed as increase in apoptotic cells at 20 uM incubated for 72 hrs by Annexin V-FITC/PI staining based flow cytometry analysis relative to control; format: functional
# Summary of the method: (§4)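 HeLa cells (2×10^4) incubated 72 h at 20–50 μM. Stained with Annexin V-FITC and PI for 15 min at RT, then analysed by flow cytometry. Reported as percentage of live, apoptotic and necrotic cells versus control, mean ± SD of three independent experiments.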
# [9] = as §1; summary of the method: as §2
# [10] = tested on: HeLa; experiment: Induction of cell cycle arrest in human HeLa cells assessed as increase in hypodiploid nuclei at 10 to 50 uM incubated for 72 hrs by PI staining based flow cytometry analysis; format: functional; conditions: dose 10-50 µM
# Summary of the method: (§5)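 HeLa cells (1×10^5/well) adhered 24 h, then treated 72 h with 10, 25 and 50 μM (reference inhibitor 1, 5, 10 μM), with 0.1 % DMSO negative and 10 % positive controls. Dead and live cells pooled, stained with 50 mg/L PI in 0.1 % citrate/0.1 % Triton X-100 for 30 min at 4 °C in the dark. Sub-G0/G1 percentage measured by flow cytometry, debris gated out.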
# [11] = tested on: HeLa; experiment: Downregulation of FOXM1 expression in human HeLa cells incubated for 72 hrs by Western blot analysis; format: functional, cell-based
# Summary of the method: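 HeLa cells treated 72 h at 30 and 15 μM. Lysates (30 μg protein) separated on 10 % SDS-PAGE and blotted with anti-FOXM1 (1:500), β-tubulin as loading control. Detection by ECL, quantified by densitometry.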
# [12] = tested on: HeLa; experiment: Downregulation of FOXM1 expression in human HeLa cells at 50 uM incubated for 72 hrs by Western blot analysis; format: functional, cell-based
# [13] = tested on: HeLa; experiment: Induction of apoptosis in human HeLa cells assessed as increase in caspase 9 expression incubated for 72 hrs by flow cytometry analysis; format: functional, cell-based; conditions: dose 10-50 µM
# Summary of the method: (§6)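 HeLa cells (2.5×10^5/well) treated 24 h after seeding for 72 h at 10, 25, 50 μM (reference inhibitor 10 μM) or 0.1 % DMSO. Fixed in 1 % formaldehyde (20 min, 4 °C), permeabilized with 0.1 % Triton, stained with anti-caspase 3, anti-caspase 9 or anti-p21 plus secondary antibodies. Read by flow cytometry as percentage of positive cells.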
# [14] = tested on: HeLa; experiment: Induction of apoptosis in human HeLa cells assessed as increase in apoptotic cells at 50 uM incubated for 72 hrs by Annexin V-FITC/PI staining based flow cytometry analysis relative to control; format: functional; summary of the method: as §4
# [15] = organism: Homo sapiens; experiment: Inhibition of Hsp70 (unknown origin) ATPase activity assessed as residual activity at 50 uM by ATPase activity incubated for 1 hr by ADP-glo assay relative to control
# Summary of the method: (§7)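 HSP70 ATPase assay by ADP-Glo. HSP70 plus HSP40 pre-incubated with compound for 30 min at RT, then ATP added and reacted 1 h at 30 °C with 1 % DMSO final. ADP-Glo reagent added for 1 h, then detection reagent for 20 min, and luminescence read. Activity scaled between no-compound (100 %) and no-HSP70 (0 %) wells; run in duplicates.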
# [16] = tested on: HeLa; experiment: Induction of apoptosis in human HeLa cells assessed as increase in caspase 3 expression incubated for 72 hrs by flow cytometry analysis; format: functional, cell-based; conditions: dose 10-50 µM; summary of the method: as §6
# [17] = tested on: HeLa; experiment: Induction of apoptosis in human HeLa cells assessed as increase in apoptotic cells at 30 uM incubated for 72 hrs by Annexin V-FITC/PI staining based flow cytometry analysis relative to control; format: functional; summary of the method: as §4
# [18] = tested on: HeLa; experiment: Upregulation of p21 expression in human HeLa cells incubated for 72 hrs by flow cytometry analysis; format: functional, cell-based; conditions: dose 10-50 µM; summary of the method: as §6
# [19] = tested on: HaCaT; experiment: Cytotoxicity against human HaCaT cells at 10 to 50 uM incubated for 24 hrs by MTT assay; format: toxicity, cell-based; conditions: dose 10-50 µM
# Summary of the method: (§8)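 HaCaT keratinocytes seeded at 5.0×10^3 cells/well in triplicate and allowed to attach for 24 h. Exposed to 10 and 50 μM for 24, 48 or 72 h with 0.1 % DMSO control, then read by MTT reduction (3 h, 37 °C) with absorbance at 570 nm.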
# [20] = tested on: HaCaT; experiment: Cytotoxicity against human HaCaT cells assessed as mortality at 10 to 50 uM incubated for 72 hrs by MTT assay; format: toxicity, cell-based; conditions: dose 10-50 µM
# [21] = tested on: HaCaT; experiment: Cytotoxicity against human HaCaT cells at 10 to 50 uM incubated for 72 hrs by MTT assay; format: toxicity, cell-based; conditions: dose 10-50 µM; summary of the method: as §8
# [22] = tested on: HaCaT; experiment: Cytotoxicity against human HaCaT cells at 10 to 50 uM incubated for 48 hrs by MTT assay; format: toxicity, cell-based; conditions: dose 10-50 µM; summary of the method: as §8
# [23] = tested on: HeLa; experiment: Induction of apoptosis in human HeLa cells assessed as increase in apoptotic cells incubated for 72 hrs by Annexin V-FITC/PI staining based flow cytometry analysis; format: functional, cell-based; conditions: dose 20-50 µM; summary of the method: as §4
# [24] = organism: Homo sapiens; experiment: Inhibition of Hsp70 (unknown origin) ATPase activity assessed as residual activity at 10 uM by ATPase activity incubated for 1 hr by ADP-glo assay relative to control; summary of the method: as §7
# [25] = tested on: HeLa; experiment: Induction of cell cycle arrest in human HeLa cells assessed as increase in hypodiploid nuclei incubated for 72 hrs by PI staining based flow cytometry analysis; format: functional; conditions: dose 1-10 µM; summary of the method: as §5
# [26] = molecular target: T1, BAG family molecular chaperone regulator 3; experiment: Binding affinity to recombinant human BAG3 domain assessed as dissociation constant by SPR analysis
# [27] = Solubility of compound; format: physicochemical
smiles,measurement,setting,value
CCCCNC(=O)C(c1ccccc1Br)N(Cc1ccccc1)C(=O)Cn1cc(CCC(C)C)nn1 (stereo not given),Activity,[1],inactive
CCOC(=O)CN1C(=O)S/C(=C\c2ccc(O)c(O)c2)C1=O,Activity,[2],inactive
same,IC50,[3],32.3 µM
same,IC50,[4],> 50 µM
same,IC50,[5],16.6 µM
CCCCNC(=O)C(c1ccccc1Br)N(Cc1ccccc1)C(=O)Cn1cc(-c2ccccc2)nn1 (stereo not given),Activity,[1],inactive
CCCCNC(=O)C(c1c(Br)ccnc1Cl)N(CC(C)CC)C(=O)Cn1cc(-c2cccc(O)c2)nn1 (stereo not given),Activity,[1],inactive
CCCCNC(=O)C(c1ccccc1Br)N(C(=O)Cn1cc(CCC(C)C)nn1)c1ccc(Cl)cc1 (stereo not given),Activity,[1],inactive
CCCCNC(=O)C(c1ccc2cn[nH]c2c1)N(CC(C)CC)C(=O)Cn1cc(-c2cc(C)ccc2C)nn1 (stereo not given),mortality,[6],70%
same,mortality,[7],60%
CCCCNC(=O)C(c1c[nH]c(=O)[nH]c1=O)N(CC(C)CC)C(=O)Cn1cc(-c2cc(C)c(C)cc2C)nn1 (stereo not given),Activity,[8],18.6%
same,Kd,[9],33.8 µM
same,Activity,[10],Active
same,Activity,[11],Dose-dependent-effect
same,Activity,[12],inactive
same,IC50,[4],49.5 µM
same,Activity,[13],Dose-dependent-effect
same,mortality,[6],70%
same,Activity,[14],26.2%
same,Activity,[15],40%
same,Activity,[16],Dose-dependent-effect
same,Activity,[17],23%
same,Activity,[18],Dose-dependent-effect
same,Activity,[19],Non-toxic
same,Activity,[20],Non-toxic
same,Activity,[21],Non-toxic
same,Activity,[22],Non-toxic
same,Activity,[23],Dose-dependent-effect
same,Activity,[24],20%
CCn1c(=O)/c(=C2\Sc3ccccc3N2C)s/c1=C\c1cccc[n+]1C,Kd,[9],41 µM
same,Activity,[1],inactive
same,Activity,[25],Dose-dependent-effect
same,Activity,[15],43%
same,Activity,[24],30%
CCCCNC(=O)C(c1ccccc1Br)N(CC(C)CC)C(=O)Cn1cc(CCC(C)C)nn1 (stereo not given),Activity,[1],inactive
CCCCNC(=O)C(c1ccc(Cl)nc1)N(CC(C)CC)C(=O)Cn1cc(C(C)(O)c2ccc(F)cc2)nn1 (stereo not given),Activity,[1],inactive
same,Kd,[26],Not_determined
CCCCNC(=O)C(c1ccc(C(F)(F)F)cc1)N(CCC)C(=O)Cn1cc(-c2cccc(C)c2)nn1 (stereo not given),solubility,[27],Insoluble
Cc1ccc(S(=O)(=O)CNC(=O)C(c2ccccc2Br)N(Cc2ccccc2)C(=O)Cn2cc(-c3ccccc3)nn2)cc1 (stereo not given),Activity,[1],inactive
CCCCNC(=O)C(c1cc(O)ccc1Br)N(CC(C)CC)C(=O)Cn1cc(-c2cccc(OC)c2)nn1 (stereo not given),Activity,[1],inactive
